Assay outcomes: PubChem BioAssay, several laboratories
ADAM10 inh: inhibitors of human ADAM10 | AID 720582 | recombinant ADAM10, EDANS/DABCYL FRET peptide cleavage, 3 h | O14672 | actives 0.62% (n = 370,000) | inhibition, % at 7 µM;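 active = inhibition above a per-campaign cutoff equal to the mean of compounds falling between control-based bounds plus 3 SD, cut at about 20% in these data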;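 note: 0% = DMSO wells while the 100% control is not disclosed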
ADAM17 inh: inhibitors of human ADAM17 | P78536 | recombinant ADAM17, EDANS/DABCYL FRET peptide cleavage | inhibition, % at 6.95 µM | actives 0.83% (n = 370,000);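 active = inhibition above the mean of compounds lying between control limits plus 3 SD, set per campaign, cut at about 8.5% in these data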;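 note: 0% = DMSO-only wells as the low control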
NR2E3 ag-1: NR2E3 (human) agonism; GST-NR2E3/biotin-RetCOR TR-FRET, 1536-well; Q9Y5X4; inhibition of corepressor binding, % at 4.78 µM; actives 0.12% (n = 320,000);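 active = percent inhibition above the cutoff of mean plus 3 SD of all tested compounds, set per screening campaign, cut at about 20% in these data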;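 note: 0% = DMSO wells and 100% = biotin wells as full block of FRET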
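Test system – NR2E3–RetCOR corepressor complex · Quantity – NR2E3 fusion 1.35 nM · Buffer or medium – Tris pH 7.5 · Incubation – Compound–protein incubation for 5 h at 4 °C · Technique – TR-FRET, Eu(K)-anti-GST donor, streptavidin-D2 acceptor, ex 340, em 617/671 nm · Evaluation – percent inhibition of 671/617 nm emission ratio versus biotin and DMSO controls · Plate – 1536-well format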
NR2E3 ag-2: human photoreceptor-specific nuclear receptor agonism. inhibition of corepressor binding, % at 3.98 µM. Q9Y5X4. actives 0.35% (n = 360,000). CHO-S Gal4-NCOR/VP16-NR2E3 two-hybrid, luciferase. AID 602229;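 active = inhibition above the mean of all tested compounds plus 3 SD, cut at about 70% in these data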;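 note: 0% = DMSO with NR2E3 transfected cells and 100% = cells lacking NR2E3 construct; higher means lower luciferase signal from less NR2E3 corepressor binding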
GASC-1 inh: inhibitors of human GASC-1 (JMJD2C) demethylase; inhibition, % at 2.35 µM; Q9H3R0; AID 2099; GST-JMJD2C(1-420) H3K9me3 demethylation, DELFIA europium; actives 0.069% (n = 330,000);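 active = more than half of a compound's replicate wells show inhibition beyond 50%, single wells judged on their own value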;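 note: signal counts dimethyl H3K9 product captured on neutravidin plate; 0% = median of DMSO wells and 100% = 0.3 times that DMSO median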
Target sequence (Q9H3R0 1-420 limits assumed): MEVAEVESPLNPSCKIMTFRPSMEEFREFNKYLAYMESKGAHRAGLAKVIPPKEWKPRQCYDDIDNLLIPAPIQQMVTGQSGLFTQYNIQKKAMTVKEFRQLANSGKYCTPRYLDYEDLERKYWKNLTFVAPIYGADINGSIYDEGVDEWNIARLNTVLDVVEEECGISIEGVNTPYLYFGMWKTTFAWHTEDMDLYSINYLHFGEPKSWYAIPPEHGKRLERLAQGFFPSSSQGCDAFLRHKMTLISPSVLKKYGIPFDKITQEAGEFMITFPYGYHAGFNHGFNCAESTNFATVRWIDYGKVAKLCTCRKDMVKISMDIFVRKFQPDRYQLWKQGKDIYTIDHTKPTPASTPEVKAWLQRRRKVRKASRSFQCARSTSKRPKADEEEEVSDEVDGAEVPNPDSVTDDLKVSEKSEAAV
proKLK7 act: proKLK7 (human) activation, primary screen. P49862. purified proKLK7, EDANS-DABCYL substrate fluorescence; 100% is mature enzyme control, 0% vehicle. activation, % at 7 µM. actives 0.9% (n = 370,000). AID 652039;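 active = activation above the mean of all tested compounds plus 3 SD, computed per campaign excluding outliers beyond control limits, cut at about 13% in these data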
ADAM10 counter: ADAM10 inhibition, counter-screen for ADAM17 exosite hits; shares compounds with ADAM17 inh; recombinant ADAM10, EDANS/DABCYL FRET peptide cleavage, 3 h; inhibition, % at 6.95 µM; actives 47% (n = 2,900);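 active = mean inhibition over the triplicate runs exceeds the activity threshold set in the earlier primary screen, cut at about 20% in these data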;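 note: 0% = DMSO wells and 100% = marimastat wells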
ADAM17 confirm: human ADAM17 inhibition, confirmation | shares compounds with ADAM17 inh | recombinant ADAM17, EDANS/DABCYL QFRET peptide cleavage | inhibition, % at 6.95 µM | actives 65% (n = 2,900);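 active = mean inhibition across replicates above the hit cutoff set in the primary screen, cut at about 8.5% in these data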;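 note: 0% = DMSO wells and 100% = marimastat wells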
The depositor's hits bear a star; . = no result given. Most compounds without a hit are left out; they make up all but 2.5% or so of the library.

SMILES	ADAM10 inh	ADAM17 inh	NR2E3 ag-1	NR2E3 ag-2	GASC-1 inh	proKLK7 act	ADAM10 counter	ADAM17 confirm
CC(CNc1ccc(Cl)cc1)(CNc1ccc(Cl)cc1)[N+](=O)[O-]	14	9.9*	.	-9	.	0	25*	8
O=C(C[C@@H]1C/C=C\CCC(=O)OC[C@@H]2CCCN2C1=O)N[C@@H](CO)Cc1ccccc1	3	8.9*	.	-11	-2	1	4	3
CCOC(=O)C1(C)CCCN1C(=O)c1cccc2ccccc12 (stereo not drawn)	0	-2	.	-16	.	0	.	.
CC(C)(C)OC(=O)NCc1ccc(NC(=O)c2nc[nH]c2C(=O)NCCNC(=O)c2[nH]cnc2C(=O)Nc2ccc(CNC(=O)OC(C)(C)C)cc2)cc1	.	.	.	3	-2	.	.	.
CCOc1ccc(NS(=O)(=O)c2ccc(C(=O)NC3CCC(O)CC3)cc2)cc1 (stereo not drawn)	-3	1	-4	32	15	0	.	.
O=C(N1CCOCC1)N1[C@H](COCc2ccccc2)C=CS1(=O)=O	-25	-1	.	5	.	-1	.	.
CC1(C)CC(=O)C=C(c2n[nH]nc2-c2ccccc2)C1	-8	-5	.	5	.	1	.	.
CN(C)c1ccc(C(CNS(=O)(=O)c2ccc3ccccc3c2)c2c[nH]c3ccccc23)cc1 (stereo not drawn)	19	9.1*	-3	-34	1	-5	26*	20*
COc1ccc(N2CCN(C(=O)COC(=O)CCc3ccccc3)CC2)cc1	-3	-3	3	-19	-4	1	.	.
O=C(O)CCc1nn2c3ccccc3n(CCO)c2nc1=O	-225	-77	-2	-6	-21	4	.	.
CC[C@H](C)Cc1cn([C@@H](CCCN=C(NC(=O)OC(C)(C)C)NC(=O)OC(C)(C)C)C(=O)NCCCCCCCCCCC(=O)N2CCN(C(=O)OC(C)(C)C)CC2)nn1	.	.	-1	7	-12	.	.	.
Cc1ccc(S(=O)(=O)N/N=C/c2cccc3nccnc23)cc1	6	8.8*	-4	-3	-3	0	18	8
CCc1cc2c(-c3ccccc3)cc(=O)oc2cc1OC(C)C(=O)O (stereo not drawn)	-83	-33	2	-68	-9	3	.	.
CC[C@]12c3[nH]c4ccc(Cl)cc4c3CCN1C(=O)[C@@H](CC(=O)NC(C)(C)C)C[C@@H]2C(=O)N1CCN(C(=O)c2ccco2)CC1	-12	-2	.	-9	.	0	.	.
N#Cc1c(-c2ccccc2)cc(-c2ccccc2)[nH]c1=O	-112	-45	3	-6	4	-3	.	.
O=C(Nc1ccc(N2CCCC2)cc1)c1cccc(F)c1	8	18*	-2	-120	-13	0	-3	4
CC(=O)Nc1cccc(NC(=O)CSc2ncc(C(=O)Nc3ccc(F)cc3)c(=O)n2C)c1	-9	0	0	-11	-6	0	.	.
Cc1cc(Cl)ccc1C(O)c1ncc(-c2cccc(C(F)(F)F)c2)[nH]1 (stereo not drawn)	14	9.2*	.	4	.	0	40*	18*
Cc1c(CN(C)C(=O)C2CCC(=O)N(Cc3ccccc3F)C2)[nH]c2ccccc12 (stereo not drawn)	3	1	.	-22	.	0	.	.
COC(=O)CN=C1OC(=O)N2C(=O)C3=C4[C@@H](C[C@H]5C(=O)N(c6ccccc6)C(=O)[C@H]5[C@H]4[C@@]12Cc1ccccc1)[C@H]1C(=O)N(c2ccccc2)C(=O)[C@H]1[C@H]3C	14	9.8*	0	-8	0	0	11	6
CCOC(=O)C(Cc1ccccc1)P(=O)(OCC)OCC (stereo not drawn)	-6	-5	.	.	.	.	.	.
Cc1noc(C)c1NC(=O)Nc1ccc2c(c1)C(=O)N([C@H](C)CO)C[C@H](C)[C@H](CN(C)C(=O)NC1CCCCC1)OCCCC[C@@H](C)O2	4	9.8*	.	10	.	0	27*	7
O=S(=O)(NCC(Nc1ccccc1)c1ccccc1)c1ccc(Cl)cc1 (stereo not drawn)	15	9.0*	6	6	1	0	36*	21*
Nc1nc(Nc2cccc(C(F)(F)F)c2)nc(C(F)(F)F)n1	17	15*	5	-1	-6	1	23*	16*
Cc1ccc(OC(=O)c2cccc(S(=O)(=O)N(C)C)c2)c(-n2nc3ccccc3n2)c1	14	5	0	-93	-4	0	.	.
SMILES	ADAM10 inh	ADAM17 inh	NR2E3 ag-1	NR2E3 ag-2	GASC-1 inh	proKLK7 act	ADAM10 counter	ADAM17 confirm
COc1cc(NC(=O)Nc2cccc3cccnc23)cc(OC)c1OC	13	13*	.	9	32	0	7	7
CN(C)c1cccc2c1c(NC(=O)c1ccc(Cl)cc1)nn2C	-11	-4	2	-17	3	0	.	.
CCCc1c(-c2ccc(F)cc2F)ncn1Cc1cccc(-c2ccccc2)c1	14	16*	.	.	.	0	2	6
Cc1ccc(CCNC(=O)CCCn2nc(C)c3c(C)n(-c4ccc(C)cc4)nc3c2=O)cc1	11	11*	2	14	17	0	5	6
Cc1ccc(CNC(=O)COc2ccc(S(=O)(=O)N3CCCC3)cc2)cc1	2	-4	4	-4	-6	0	.	.
CCOC(=O)c1ccc(-n2c(O)c(/C=N/NC(=O)C3COc4ccccc4O3)c3ccccc3c2=O)cc1 (stereo not drawn)	5	10*	1	-33	23	-4	-31	5
CC(OC(=O)C1CCN(S(=O)(=O)c2ccc3c(c2)OCCO3)CC1)C(=O)NC1(C#N)CCCCC1 (stereo not drawn)	-2	1	.	14	.	1	.	.
Cc1ccc2ccccc2c1C(O)c1ncc(-c2cccc(C(F)(F)F)c2)[nH]1 (stereo not drawn)	12	12*	.	20	.	0	26*	15*
COCCCNC(=O)CN(CCc1ccccc1)S(=O)(=O)c1ccc(C)cc1	4	0	-1	-11	-26	0	.	.
CCc1nc2ccc(C(=O)Nc3ccc4c(c3)OCC(=O)N4)cn2c1N(CC)Cc1cccc(Br)c1	14	9.1*	.	18	.	-5	16	12*
O=C(O)/C=C(\Oc1ccccc1)C1(O)CCCCC1	-1	0	-2	14	1	0	.	.
COCc1ccc(C(=O)Nc2cccc(S(=O)(=O)N(C)c3ccccc3)c2)cc1	7	3	.	-23	-9	1	.	.
CC(C)(C(=O)N1CCC1(C)C(=O)Nc1ccccc1Br)c1ccccc1 (stereo not drawn)	11	11*	.	-6	.	0	-2	0
